# Experimental data gathered from unrelated publications.
# Each line is one published result; the experiments were not run side by side.
# Observed: cell growth or viability
SMILES,cell line,assay,setting,endpoint,result
CCCCCCCCCCCCCCCCCCOc1cccc(CC(=O)OCC[N+]2(C)CCCCC2)c1,NCI-H226,SRB,10 µM,inhibition,10.8%
CC(C)(C)c1cc(NC(=O)Nc2ccc(-c3cn4c(n3)sc3cc(OCCN5CCOCC5)ccc34)cc2)no1,ML-2,,72 h,GI50,> 10000 nM
Nc1ccccc1NC(=O)c1ccc(Cn2cnc3c(Nc4ccc(Cl)cc4)ncnc32)cc1,U-937,MTT,72 h,IC50,920 nM
CCCCCCCCCCCCCCCCCCOc1ccc(CC(=O)OCCC[N+](C)(C)C)cc1,NCI-H226,SRB,10 µM,inhibition,22.1%
CCc1nc(C(N)=O)c(Nc2ccc(N3CCC(N4CCN(C)CC4)CC3)c(OC)c2)nc1NC1CCOCC1,ML-2,,72 h,GI50,902 nM
COc1cccc2c1C(=O)c1c(O)c3c(c(O)c1C2=O)C[C@@](O)(C(=O)CO)C[C@@H]3O[C@H]1C[C@H](N)[C@H](O)[C@H](C)O1,MINO,,96 h,IC50,11.7 nM
Cc1nc(Nc2ncc(C(=O)Nc3c(C)cccc3Cl)s2)cc(N2CC[C@H](O)C2)n1,SU-DHL-8,ATP luminescence,72 h,IC50,> 10000 nM
COc1ccc(Nc2ncnc3c2ncn3Cc2ccc(C(=O)NO)cc2)cc1,U-937,MTT,72 h,IC50,1230 nM
C=C(NC(=O)C(=C)NC(=O)c1csc(C2=N[C@@H]3c4csc(n4)[C@H]4NC(=O)c5csc(n5)[C@H]([C@](C)(O)[C@@H](C)O)NC(=O)[C@H]5CSC(=N5)/C(=C/C)NC(=O)[C@H]([C@@H](C)O)NC(=O)c5csc(n5)[C@]3(CC2)NC(=O)[C@H](C)NC(=O)C(=C)NC(=O)[C@H](C)NC(=O)[C@H]([C@@H](C)CC)N[C@@H]2C=Cc3c([C@H](C)O)cc(nc3[C@H]2O)C(=O)O[C@@H]4C)n1)C(N)=O,Calu-1,,,EC50,3200 nM
COc1cccc2c1C(=O)c1c(O)c3c(c(O)c1C2=O)C[C@@](O)(C(=O)CO)C[C@@H]3O[C@H]1C[C@H](N)[C@H](O)[C@H](C)O1,HuCC-A1,MTT,,IC50,861 nM
CCCCCCCCCCCCCCCCCCOc1ccccc1CC(=O)OCC[N+](CC)(CC)CC,NCI-H226,SRB,10 µM,inhibition,46.3%
Cc1n[nH]c2ccc3nc(-c4ccc(C(=O)NCCN(C)C)cc4)c4c(c3c12)CCCCC4,U-937,,72 h,GI50,5920 nM
CCCCCCCCCCCCCCCCCCOc1ccc(CC(=O)OCC[N+]2(C)CCCC2)cc1,NCI-H226,SRB,10 µM,inhibition,7.36%
Cc1n[nH]c2ccc3nc(-c4ccc(C(=O)NCCN(C)C)cc4)c4c(c3c12)CCCC4,ML-2,,72 h,GI50,429 nM
CN1CCC(NC2CCc3[nH]c4c(C(N)=O)ccc(-c5ccccc5Cl)c4c3C2)CC1 (stereo not shown),MINO,,96 h,IC50,27.3 nM
CCCCCCCCCCCCCCCCCCOc1cccc(CC(=O)OCC[N+](C)(C)C)c1,NCI-H226,SRB,10 µM,inhibition,5.79%
Cc1n[nH]c2ccc3nc(-c4ccc(C(=O)NCCN(C)C)cc4F)c4c(c3c12)CCCC4,ML-2,,72 h,GI50,95 nM
CCCCCCCCCCCCCCCCCCOc1ccccc1CC(=O)OCC[N+]1(C)CCCCC1,NCI-H226,SRB,10 µM,inhibition,71.9%
CN(C)CCNC(=O)c1ccc(-c2nc3ccc4[nH]ncc4c3c3c2CCCC3)cc1,ML-2,,72 h,GI50,152 nM
C=C[C@]1(C)C=C2CC[C@H]3C(C)(C)CCC[C@]3(C)[C@H]2CC1,HuCC-A1,MTT,75 h,IC50,108000 nM
CCCCCCCCCCCCCCCCCCOc1ccccc1CC(=O)OCC[N+]1(C)CCOCC1,NCI-H226,SRB,10 µM,inhibition,50.2%
Nc1ccccc1NC(=O)c1ccc(Cn2cnc3c(Nc4ccc(Br)cc4F)ncnc32)cc1,U-937,MTT,72 h,IC50,1370 nM
CN(C)CCNC(=O)c1ccc(-c2nc3ccc4[nH]ncc4c3c3c2CCCC3)c(F)c1,ML-2,,72 h,GI50,243 nM
COc1cccc2c1cc1c3c(cc4c(c32)OCO4)C(=O)N1C,HuCC-A1,MTT,75 h,IC50,26000 nM
O=C(NO)c1ccc(Cn2cnc3c(Nc4ccc(Cl)cc4)ncnc32)cc1,U-937,MTT,72 h,IC50,7910 nM
CCCCCCCCCCCCCCCCCCOc1cccc(CC(=O)OCCC[N+](C)(C)C)c1,NCI-H226,SRB,10 µM,inhibition,15%
CN(C)CCNC(=O)c1ccc(-c2nc3ccc4[nH]ncc4c3c3c2CCCCC3)cc1,U-937,,72 h,GI50,1480 nM
COc1cccc2c1C(=O)c1c(O)c3c(c(O)c1C2=O)C[C@@](O)(C(=O)CO)C[C@@H]3O[C@H]1C[C@H](N)[C@H](O)[C@H](C)O1,HuCC-A1,MTT,75 h,IC50,840 nM
